{"data": "Results collected from several papers", "target": "Non-receptor tyrosine-protein kinase TNK1 (TNK1, Homo sapiens, UniProt Q13470)", "One construct used (Q13470 1-666)": "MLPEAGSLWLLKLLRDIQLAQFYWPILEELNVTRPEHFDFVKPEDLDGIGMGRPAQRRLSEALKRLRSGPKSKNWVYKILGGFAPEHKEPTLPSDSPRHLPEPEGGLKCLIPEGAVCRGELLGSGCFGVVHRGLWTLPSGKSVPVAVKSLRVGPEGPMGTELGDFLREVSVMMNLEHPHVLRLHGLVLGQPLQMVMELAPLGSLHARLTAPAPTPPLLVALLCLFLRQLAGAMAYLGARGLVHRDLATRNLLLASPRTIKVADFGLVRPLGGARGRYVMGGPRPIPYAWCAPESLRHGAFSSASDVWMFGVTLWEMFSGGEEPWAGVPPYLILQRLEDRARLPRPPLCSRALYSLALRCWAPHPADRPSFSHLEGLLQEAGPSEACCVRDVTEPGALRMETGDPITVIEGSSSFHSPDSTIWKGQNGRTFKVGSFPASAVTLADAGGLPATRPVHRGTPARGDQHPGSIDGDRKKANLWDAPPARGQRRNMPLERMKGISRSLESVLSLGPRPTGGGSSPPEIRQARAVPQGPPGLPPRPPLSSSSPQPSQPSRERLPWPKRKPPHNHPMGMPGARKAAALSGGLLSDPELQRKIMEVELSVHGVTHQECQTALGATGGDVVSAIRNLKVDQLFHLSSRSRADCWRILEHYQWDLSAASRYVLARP", "note": "Lines come from different studies, so protocols differ."}
{"Structure (SMILES)": "CNC(=O)[C@@H]1CC[C@@H](n2c(-c3ccc4cnccc4c3)nc3ccc(C(=O)NCc4cccc(C(N)=O)c4)cc32)C1", "effect on": "binding", "method": "competition with immobilised ligand", "concentration": "1 µM", "remaining binding [%]": 97}
{"Structure (SMILES)": "C[C@@H](c1ccc(-n2cnc3c(N)ncnc32)cc1)N1CCc2nn(C)c(Cc3ccccc3)c2C1=O", "effect on": "binding", "method": "competition with immobilised ligand", "concentration": "0.1 µM", "remaining binding [%]": 47}
{"Structure (SMILES)": "CNC(=O)Nc1ccc2c(c1)CC[C@@]21OC(=O)N(CC(=O)N(Cc2ccc(F)cc2)[C@@H](C)C(F)(F)F)C1=O", "effect on": "cell-free assay", "method": "competition with immobilised ligand", "concentration": "1 µM", "remaining binding [%]": 86}
{"Structure (SMILES)": "CN(C)c1ncc(F)c(-c2cnn3ncccc23)n1", "effect on": "binding", "concentration": "1 µM", "remaining binding [%]": 100}
{"Structure (SMILES)": "O=C(Nc1c[nH]nc1C(=O)NC1CCNCC1)c1cc(F)cc(F)c1", "effect on": "binding", "method": "competition with immobilised ligand", "concentration": "1 µM", "remaining binding [%]": 38}
{"Structure (SMILES)": "Cc1noc([C@H]2C[C@@H](c3ccc(C(F)(F)F)cc3)CN(C(=O)N3CCS(=O)(=O)C3)C2)n1", "effect on": "cell-free assay", "method": "competition with immobilised ligand", "concentration": "1 µM", "remaining binding [%]": 100}
{"Structure (SMILES)": "F[C@@H]1CCN(c2nccc(-c3cnn4ncccc34)n2)C1", "effect on": "binding", "concentration": "1 µM", "remaining binding [%]": 87}
{"Structure (SMILES)": "COc1cc(C(=O)N2CCC(N3CCN(C)CC3)CC2)ccc1Nc1ncc2c(n1)N(C)c1ccccc1C(=O)N2C", "effect on": "binding", "method": "competition with immobilised ligand", "concentration": "10 µM", "remaining binding [%]": 2.8}
{"Structure (SMILES)": "COc1cnc(Nc2cccc(S(N)(=O)=O)c2)nc1N1CCN(c2ccccc2)CC1", "effect on": "binding", "method": "competition with immobilised ligand", "concentration": "1 µM", "remaining binding [%]": 98}
{"Structure (SMILES)": "O=C(c1ccc(Nc2ncc(Cl)c(-c3ccc(Cl)s3)n2)cc1)N1CCC(N2CCCC2)CC1", "effect on": "binding", "method": "competition with immobilised ligand", "concentration": "1 µM", "remaining binding [%]": 13}
{"Structure (SMILES)": "O=C(Nc1ccc(Oc2ccc(F)cc2)cc1)N1CCc2ncccc2[C@H]1c1ccc(F)cc1", "effect on": "cell-free assay", "method": "competition with immobilised ligand", "concentration": "1 µM", "remaining binding [%]": 96}
{"Structure (SMILES)": "N[C@H]1CCN(c2nccc(-c3cnn4ncccc34)n2)C1", "effect on": "binding", "concentration": "1 µM", "remaining binding [%]": 0}
{"Structure (SMILES)": "Cc1c[nH]c2nccc(Oc3c(F)cc(Nc4cc(Cl)nc(N)n4)cc3F)c12", "effect on": "cell-free assay", "method": "competition with immobilised ligand", "concentration": "0.1 µM", "remaining binding [%]": 100}
{"Structure (SMILES)": "C[C@H]1CCN(c2nccc(-c3cnn4ncccc34)n2)C1", "effect on": "binding", "concentration": "1 µM", "remaining binding [%]": 100}
{"Structure (SMILES)": "CC(C)CC(=O)N1CCc2nc(-c3ccc(Br)cc3)nc(N(C)Cc3ccccc3)c2C1", "effect on": "cell-free assay", "method": "competition with immobilised ligand", "concentration": "0.1 µM", "remaining binding [%]": 100}
{"Structure (SMILES)": "C=CC(=O)N1CCC(C(=O)NCC(=O)N2CCN(c3nc(-c4cnc(N)nc4C(F)F)nc(N4CCOCC4)n3)CC2)CC1", "effect on": "binding", "method": "competition with immobilised ligand", "concentration": "1 µM", "remaining binding [%]": 83}
{"Structure (SMILES)": "Cc1cnn2ncc(-c3ccnc(N(C)C)n3)c2c1", "effect on": "binding", "concentration": "1 µM", "remaining binding [%]": 98}
{"Structure (SMILES)": "O=C(NCCCN1CCOCC1)c1ccc(Nc2ncc(Cl)c(-c3ccc(Cl)s3)n2)cc1", "effect on": "binding", "method": "competition with immobilised ligand", "concentration": "1 µM", "remaining binding [%]": 36}
{"Structure (SMILES)": "O=C(Nc1cccnn1)N1CCC(=Cc2cccc(Oc3ccc(C(F)(F)F)cn3)c2)CC1", "effect on": "cell-free assay", "method": "competition with immobilised ligand", "concentration": "1 µM", "remaining binding [%]": 98}
{"Structure (SMILES)": "O=C(c1ccc(Nc2ncc(Cl)c(-c3cc4ccccc4s3)n2)cc1)N1CCC(N2CCCC2)CC1", "effect on": "binding", "method": "competition with immobilised ligand", "concentration": "1 µM", "remaining binding [%]": 15}
{"Structure (SMILES)": "C[C@@H](c1cccc(C#N)c1)n1cc(Cl)cc(C(N)=O)c1=N", "effect on": "cell-free assay", "method": "competition with immobilised ligand", "concentration": "1 µM", "remaining binding [%]": 94}
{"Structure (SMILES)": "CN(C)c1nccc(-c2cnn3ncccc23)n1", "effect on": "binding", "concentration": "1 µM", "remaining binding [%]": 67}
